# Only some compounds are listed: those with a hit (about 2.6% of all), similar ones and a draw of the others.
# SENP1 FRET inh: inhibitors of human SENP1 SUMO protease catalytic domain; recombinant SENP1 catalytic domain, CyPet-SUMO1-YPet FRET cleavage; inhibition, % at 10 µM; 360,000 tested, 0.21% active; AID 624204;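 active = inhibition at least 30% at 10 µM, raw YFP signal under a set limit, fluorescence ratio 0.5 to 1.5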;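 also: 0% = enzyme with DMSO and 100% = no enzyme wells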
#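 Controls: no-enzyme wells low, DMSO-plus-enzyme wells high control. Test system: human recombinant His6-tagged SENP1 catalytic domain enzyme. Reagent: SFCypet-SUMO1-SFYpet FRET protein substrate, 25 nM final. Doses: one dose per compound, 10 µM, 0.5% DMSO. Detection: FRET, CFP and YFP emission. Timing: 50 min reaction at room temperature.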
# SENP8 block-1: inhibitors of human SENP8 protease | inhibition, % at 20 µM | AID 602440 | Q96LD8 | 360,000 tested, 0.64% active | recombinant SENP8, Nedd8 substrate fluorescence; in the data active = inhibition mostly above about 40%, no sharp cut-off; inactive = mostly below about 27%
# SENP6 block: SENP6 protease inhibition. Recombinant SENP6 catalytic domain, aminoluciferin luminescence. AID 2599. 330,000 tested, 1.8% active. Q9GZR1. inhibition, % at 10 µM;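 active = inhibition above about 50% at the single tested dose, limit read from the data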;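 also: plate controls were DMSO wells with enzyme for no effect and DMSO wells lacking enzyme for full effect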
# Platelet DG rel: modulates dense granule release in human platelets. human platelet-rich plasma, SFLLRN dense granule ATP release, luminescence. inhibition, %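 (compounds screened at 7.5 µM in platelet-rich plasma)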. 300,000 tested, 0.22% active;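 active = mean replicate score, as percent of positive control, at or above 50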
# SENP8 block-2: SENP8 protease inhibition; Q96LD8; purified SENP8, Z-RLRGG-aminoluciferin cleavage, luminescence; inhibition, % at 10 µM; 330,000 tested, 1.2% active; AID 2540; in the data active = inhibition above about 50%
# SENP7 block: blocks the human protease SENP7. recombinant SENP7, Z-RLRGG-aminoluciferin luminescence, 40 min. 330,000 tested, 1.5% active. Q9BQF6. inhibition, % at 5 µM;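 active = inhibition above about 50% at the single test dose, limit read from the data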;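 also: plate controls were DMSO with enzyme for no effect and no enzyme buffer wells for full effect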
# Target sequence (Q9BQF6 706-1050 limits assumed): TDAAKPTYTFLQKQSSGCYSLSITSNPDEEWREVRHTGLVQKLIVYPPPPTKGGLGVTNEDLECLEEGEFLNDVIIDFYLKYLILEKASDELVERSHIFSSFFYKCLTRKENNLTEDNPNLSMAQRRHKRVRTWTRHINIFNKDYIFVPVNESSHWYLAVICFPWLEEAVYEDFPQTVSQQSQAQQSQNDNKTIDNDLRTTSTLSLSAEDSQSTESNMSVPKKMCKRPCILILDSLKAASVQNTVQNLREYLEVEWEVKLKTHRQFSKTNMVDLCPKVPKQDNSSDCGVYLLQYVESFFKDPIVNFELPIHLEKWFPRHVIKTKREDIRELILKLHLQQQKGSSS
# SENP8 conf: human SENP8 inhibition, confirmed | shares compounds with SENP7 block | Recombinant SENP8, Z-RLRGG-aminoluciferin luminescence, 60 min | inhibition, % at 12.5 µM | 6,200 tested, 40% active | AID 488912;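 active = mean inhibition across replicates above about 50%, limit read from the data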
# SENP6 conf: human SENP6 inhibition, confirmed; shares compounds with SENP7 block; inhibition, % at 12.5 µM; 6,200 tested, 58% active; recombinant SENP6, Z-RLRGG-aminoluciferin luminescence
# SENP7 confirm: confirmation of human SENP7 protease inhibitors. shares compounds with SENP7 block. recombinant SENP7, Z-RLRGG-aminoluciferin luminescence, 40 min. inhibition, % at 12.5 µM. 6,200 tested, 69% active. AID 488917
# Casp3 SENP sel: inhibits human caspase-3 in SENP selectivity test; shares compounds with SENP7 block; purified caspase-3, Z-DEVD-aminoluciferin luminescence, 60 min; inhibition, % at 12.5 µM; 6,200 tested, 60% active; AID 488918;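 active = mean inhibition above about 50%, limit read from the data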;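 also: plate controls were enzyme with DMSO for no effect and wells without caspase-3 for full effect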
# Target sequence (P42574 28-227 limits assumed): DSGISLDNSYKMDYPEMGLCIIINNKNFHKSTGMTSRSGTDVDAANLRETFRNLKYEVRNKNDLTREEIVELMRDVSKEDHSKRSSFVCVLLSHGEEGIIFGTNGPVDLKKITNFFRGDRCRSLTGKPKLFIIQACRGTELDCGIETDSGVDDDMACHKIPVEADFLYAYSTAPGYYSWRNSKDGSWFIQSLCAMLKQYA
# Luc interf: luminescence interference (SENP counter-screen); Pre-incubated SENP8/Z-RLRGG-aminoluciferin, luciferase luminescence interference; inhibition, % at 12.5 µM; shares compounds with SENP7 block; 6,200 tested, 39% active;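 active = mean inhibition above about 50% when retested at one dose, limit read from the data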;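 also: plate controls were DMSO wells with completed reaction for no effect and substrate without enzyme for full effect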
# An asterisk follows results filed as active; nt = no result given.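 The calls were made as follows, unless noted: active = mean inhibition above about 50% in the one-dose retest (limit read from the data); inactive = the rest.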
SMILES,SENP1 FRET inh,SENP8 block-1,SENP6 block,Platelet DG rel,SENP8 block-2,SENP7 block,SENP8 conf,SENP6 conf,SENP7 confirm,Casp3 SENP sel,Luc interf
Cc1ccc(C)c(NC(=O)c2cc(-c3cc(C)ccc3O)n[nH]2)c1,2.5,12.3,32.0,5.6,21.5,66.4*,28.0,29.2,82.0*,42.6,37.5
O=C1c2ccccc2S(=O)N1c1cccc(F)c1 (centres undefined),1.1,-25.9,nt,nt,nt,nt,nt,nt,nt,nt,nt
Cc1cc(CN(C)C(=O)c2ccc(OC3CCN(CCc4ccccc4)CC3)cc2)on1,-2.0,6.1,-25.2,2.1,-1.4,-1.5,nt,nt,nt,nt,nt
CC1=NN(C(N)=S)C(=O)C1N=Nc1ccc(C)cc1C (centres undefined),nt,nt,91.7*,-20.9,81.0*,67.8*,41.4,58.2*,70.5*,68.4*,28.9
CC(CC(=O)N1CCc2ccccc21)S(=O)(=O)c1ccc2c(c1)NC(=O)CO2 (centres undefined),1.5,17.9,4.9,-8.3,-7.2,-10.9,nt,nt,nt,nt,nt
CC(=O)c1cccc(NC(=O)c2ccc(C)c(S(=O)(=O)N3CCOCC3)c2)c1,2.5,9.2,-19.8,0.5,2.4,5.4,nt,nt,nt,nt,nt
CSc1ncccc1C(=O)NCC(c1cccs1)N1CCOCC1 (centres undefined),0.7,12.0,-3.5,-1.8,-2.3,1.8,nt,nt,nt,nt,nt
Cc1ccccc1OCCNc1cc(N2CC(C)NC(C)C2)ccc1[N+](=O)[O-] (centres undefined),3.0,24.8,-22.3,-4.7,-7.0,-3.5,nt,nt,nt,nt,nt
Cc1csc(C(C#N)C(=O)c2cc3ccccc3o2)n1 (centres undefined),0.1,13.6,59.2*,1.0,53.9*,13.7,31.3,73.3*,86.1*,78.7*,46.0
O=C(C=Cc1cccs1)c1cccs1,-0.3,2.7,nt,nt,nt,nt,nt,nt,nt,nt,nt
Cc1cccc(N2CCN(Cc3cc(=O)n4ccsc4n3)CC2)c1C,-7.1,0.3,16.6,0.6,0.0,3.1,nt,nt,nt,nt,nt
O=C(Nc1cccs1)Nc1ccc(F)cc1F,2.7,10.1,11.5,-14.2,-7.7,17.7,nt,nt,nt,nt,nt
O=C(Nc1ccccc1)N1CC=C(c2ccc(F)cc2)CC1,-1.7,-20.9,51.5*,13.9,0.3,34.6,24.7,18.4,58.8*,30.1,42.3
O=C(OCC(=O)N1CCN(C(=O)c2ccco2)CC1)c1cncc(Br)c1,1.4,-7.8,6.2,nt,9.5,5.9,nt,nt,nt,nt,nt
CC1CCN(C(=O)c2ccc(-c3ccccc3Cl)o2)CC1,-0.5,6.0,72.0*,0.3,49.5,42.1,65.9*,65.7*,81.5*,50.6*,64.7*
O=C1NC[C@@H](CCCCN2C[C@H](Cc3ccc(O)cc3)N(CC3CCCCC3)C(=O)C2=O)N(CCC2CCCCC2)C1=O,0.8,7.9,nt,nt,nt,nt,nt,nt,nt,nt,nt
Cc1cc(CNC(=O)c2cccnc2Cl)c2ccccc2n1,-0.2,5.7,-3.0,-1.1,-2.1,1.1,nt,nt,nt,nt,nt
Cc1ccc(S(=O)(=O)Nc2ccc(=O)n(Cc3ccc(Cl)c(Cl)c3)c2)cc1,-61.1,-46.2,4.7,-3.9,9.1,-0.6,nt,nt,nt,nt,nt
O=C(Nc1ccc(Nc2ccccc2)cc1)Nc1ccccc1Cl,1.2,-1.4,88.4*,13.6,85.8*,85.1*,70.9*,89.4*,98.9*,56.1*,63.0*
O=C(Nc1ccc2c(c1)OCO2)c1cc(Cl)ccn1,3.7,3.5,84.5*,nt,77.0*,80.9*,80.7*,80.1*,96.4*,88.4*,16.0
CCCCN1C(=O)C(CC(=O)NC2CC2)CC(C(=O)N2CCOCC2)=C1C (centres undefined),1.5,14.9,nt,nt,nt,nt,nt,nt,nt,nt,nt
COCCC(C(=O)Oc1c(C(C)(C)C)cc(C)cc1C(C)(C)C)c1ccccc1 (centres undefined),-0.3,4.2,-3.8,nt,-6.3,0.3,nt,nt,nt,nt,nt
O=C(N/N=C/c1ccc(-c2ccccc2[N+](=O)[O-])o1)c1cncc(Br)c1,-6.8,2.2,33.1,1.1,25.6,9.1,nt,nt,nt,nt,nt
CCOC(=O)c1sc(NC(=O)c2ccc(C)s2)cc1C,2.1,-323.0,43.4,-0.9,20.0,73.0*,16.6,37.4,71.1*,47.3,18.5
CN(C)c1ccc(/C=N/n2ncc3ccccc32)cc1,-17.3,-252.5,76.5*,7.1,67.7*,2.2,-5.0,85.4*,96.9*,70.1*,42.9
SMILES,SENP1 FRET inh,SENP8 block-1,SENP6 block,Platelet DG rel,SENP8 block-2,SENP7 block,SENP8 conf,SENP6 conf,SENP7 confirm,Casp3 SENP sel,Luc interf
CC(C)Cc1csc(NC(=O)c2ccc(Br)cc2)c1C(=O)O,2.3,7.3,93.8*,-4.8,87.6*,-5.3,92.2*,94.0*,92.5*,80.3*,58.4*
FC(F)(F)c1nc2cc3nc4ccccc4[nH]c3cc2n1,3.9,8.0,54.0*,-6.9,49.1,27.9,66.9*,64.9*,86.0*,80.5*,69.6*
O=C(O)c1ccccc1C(=O)c1cccs1,-0.4,12.3,-2.6,-0.9,-1.0,-6.2,nt,nt,nt,nt,nt
COc1ccc(C(=O)Nc2ccccc2C(=O)Nc2ccccc2C(=O)O)cc1,-9.1,-14.9,23.3,15.7,-16.4,-11.9,nt,nt,nt,nt,nt
CCCCOc1ccc(C(=O)NCC(=O)NCC(c2ccc(F)cc2)N2CCOCC2)cc1 (centres undefined),-1.8,2.4,2.2,12.6,-2.0,2.3,nt,nt,nt,nt,nt
COc1cc(OC)cc(C(=O)Nc2ccc(-n3cnnn3)c(C)c2)c1,0.8,12.0,93.8*,43.0,92.2*,1.1,68.9*,91.7*,100.8*,94.9*,91.7*
O=C(c1cc(-c2ccccc2Cl)on1)N1CCCC1,1.5,9.1,72.4*,-2.6,56.6*,62.7*,8.9,63.8*,90.1*,78.5*,66.1*
COc1ccc2c(c1)Cc1sc(NC(=O)c3ccccc3)nc1-2,-4.5,-24.0,95.1*,0.9,91.3*,90.0*,4.2,65.3*,87.9*,65.5*,23.8
CSc1nc(/C=C2\C=Nc3ccccc32)c(O)n1C,-126.6,-5.2,72.5*,69.6*,53.5*,52.3*,75.6*,73.8*,89.4*,70.7*,65.4*
C=CC[C@@]12C=C(OC)C(=O)C(OC)=C1O[C@H](c1ccc3c(c1)OCO3)[C@H]2C,-1.8,12.7,0.8,-3.6,2.0,-8.4,nt,nt,nt,nt,nt
CCOc1cc(S(=O)(=O)N(CC)CC)ccc1Cl,-1.8,9.3,-6.1,2.3,-2.0,3.0,nt,nt,nt,nt,nt
COc1cccc(C(=O)Nc2ccc3ccccc3c2)c1,-1.5,10.5,88.5*,18.3,86.4*,91.4*,-22.1,86.2*,99.0*,73.0*,84.5*
c1ccc(-c2ccc(-c3nc(-c4cccnc4)no3)cc2)cc1,3.1,-17.2,97.2*,22.6,90.1*,98.8*,70.2*,71.3*,80.2*,87.7*,35.3

# From PubChem
